Most compounds without a hit are left out; they make up all but 1.8% or so of the library.
FXIIa inh 1536 = inhibitors of human coagulation factor XIIa. 0.3% of 220,000 active. purified FXIIa, Boc-QGR-AMC fluorogenic substrate, 2 h. inhibition, % at 5 µM. P00748. AID 800; in the data active means inhibition above about 40%;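 further: 0% = enzyme with no compound and 100% = blank without enzyme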
FXIa inh = blocks human coagulation factor XIa protease activity. P03951. purified FXIa, Boc-Glu-Ala-Arg-AMC fluorogenic substrate. inhibition, % at 5 µM. 0.14% of 220,000 active. AID 798;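 active means inhibition of at least 40%; inactive means inhibition below 40%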;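 further: fluorescence of freed AMC excited at 355 nm; 0% = enzyme without compound and 100% = no enzyme blank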
Target sequence (P03951 19-387 limits assumed): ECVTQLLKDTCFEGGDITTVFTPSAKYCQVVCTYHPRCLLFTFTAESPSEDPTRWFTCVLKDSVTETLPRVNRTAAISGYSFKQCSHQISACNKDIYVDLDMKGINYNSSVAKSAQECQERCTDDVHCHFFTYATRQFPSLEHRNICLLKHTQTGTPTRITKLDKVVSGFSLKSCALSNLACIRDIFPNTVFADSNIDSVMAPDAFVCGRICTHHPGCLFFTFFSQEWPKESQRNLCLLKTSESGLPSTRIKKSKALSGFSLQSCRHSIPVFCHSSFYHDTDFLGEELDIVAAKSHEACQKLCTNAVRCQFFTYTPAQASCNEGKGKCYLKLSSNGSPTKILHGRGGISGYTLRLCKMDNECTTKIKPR
Target sequence (P03951 388-625 limits assumed): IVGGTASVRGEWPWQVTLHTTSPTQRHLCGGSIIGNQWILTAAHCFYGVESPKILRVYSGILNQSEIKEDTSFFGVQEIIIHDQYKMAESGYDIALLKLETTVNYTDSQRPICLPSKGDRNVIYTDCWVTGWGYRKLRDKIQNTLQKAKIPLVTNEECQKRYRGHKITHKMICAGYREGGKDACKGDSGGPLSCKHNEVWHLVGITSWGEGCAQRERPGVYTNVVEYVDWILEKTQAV
thrombin 1536 = thrombin (human) inhibition; alpha-thrombin, Boc-VPR-AMC fluorogenic substrate cleavage; inhibition, % at 5 µM; 0.26% of 220,000 active;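 active means inhibition at or above 40%; inactive means inhibition below 40%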;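 further: 0% = enzyme with no compound and 100% = wells without enzyme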
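Test system: human alpha-thrombin protein / Dosing: one concentration per compound, 5 µM, with 0.2% DMSO / Medium: pH 7.5 Tris-saline with Tween 20 / Benchmarks: no-compound enzyme wells and no-enzyme blanks / Read-out basis: percent inhibition of thrombin substrate cleavage / Timing: reaction at room temperature / Measured by: fluorescence, ex 355 nm, em 460 nm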
Wee1 degr inh = inhibitors of human Wee1 degradation | AID 1321 | HeLa Luc-Wee1K328M stability, luciferase luminescence; 100% = proteasome inhibitor MG132 effect | reporter increase, % at 5 µM | 1.2% of 220,000 active | P30291;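 active means activation above the mean of all tested compounds plus 3 SD, set per screening run, cut at about 8.8% in these data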;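 further: cells exposed to compound for 20 h before luminescence read; 0% = DMSO alone and 100% = MG132 at 30 µM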
Platelet DG rel = modulates dense granule release in human platelets. human platelet-rich plasma, SFLLRN dense granule ATP release, luminescence. inhibition, %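 (compounds screened at 7.5 µM in platelet-rich plasma)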. 0.22% of 300,000 active;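 active means mean replicate score, as percent of positive control, at or above 50; inconclusive means mean below 50 but at least one replicate at or above 50; inactive means mean and every replicate below 50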
KLK5 inh = kallikrein 5 (human) inhibition | Q9Y337 | recombinant hK5, fluorogenic AMC substrate cleavage | inhibition, % at 5 µM | 0.59% of 210,000 active | AID 873;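 active means inhibition of 40% or more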;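 further: 0% = enzyme controls without compound and 100% = no-enzyme blanks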
Active calls of the source: *.

Results for COc1ccc(C2=NN(C(=O)CCCC(=O)O)C(c3cn(-c4ccccc4)nc3-c3ccccc3)C2)cc1 (stereo not drawn) ?
FXIIa inh 1536: 40*; FXIa inh: 24; thrombin 1536: 19; Wee1 degr inh: 1; Platelet DG rel: 7; KLK5 inh: 17

What do the screens show for `Cc1cccc(CNC(=O)C2CCC(=O)N(C3CC3)C2)c1` (stereo not drawn)?
Platelet DG rel: -6

Results for O=C(Cn1nnc(-c2ccncc2)n1)NCCc1ccccc1 ?
FXIIa inh 1536: 9; FXIa inh: -2; thrombin 1536: 10; Wee1 degr inh: -1; Platelet DG rel: 0; KLK5 inh: 48*

What do the screens show for `COc1ccc(CCNC(=O)c2coc(=O)c(Br)c2)cc1`?
Platelet DG rel: 2

Results for O=c1c2c(ncn2C2CCCC2)n(Cc2ccccc2)c(=O)n1CCOc1ccc(Br)cc1 ?
FXIIa inh 1536: 1; FXIa inh: 6; thrombin 1536: -3; Wee1 degr inh: -2; Platelet DG rel: -1; KLK5 inh: -3

What do the screens show for `OC(CNc1ccccc1)COc1ccc(OCC(O)CNc2ccccc2)cc1` (stereo not drawn)?
FXIIa inh 1536: 14; FXIa inh: 2; thrombin 1536: 0; Wee1 degr inh: -2; Platelet DG rel: 7; KLK5 inh: 58*

How did Cc1sc2cc(-c3cccc([N+](=O)[O-])c3)c(-c3cccc([N+](=O)[O-])c3)c[n+]2c1C do in these assays?
FXIIa inh 1536: 16; FXIa inh: 7; thrombin 1536: 1; Wee1 degr inh: -3; Platelet DG rel: -9; KLK5 inh: -23

What do the screens show for `O=C(COC(=O)CCc1ccccc1)Nc1ncc(Cl)cc1Cl`?
FXIIa inh 1536: 17; FXIa inh: 6; thrombin 1536: 42*; Wee1 degr inh: 0; Platelet DG rel: -4; KLK5 inh: 3

How did COc1ccccc1N1CCN(C(=O)CNC(=O)c2cn(-c3ccccc3OC)c(=O)c3ccccc23)CC1 do in these assays?
FXIIa inh 1536: 9; FXIa inh: -1; thrombin 1536: 101*; Wee1 degr inh: 0; Platelet DG rel: 7; KLK5 inh: 2

Results for O=C(CSc1nnc(-c2ccc3c(c2)OCO3)o1)Nc1ncc(C(F)(F)F)cc1Cl ?
FXIIa inh 1536: 10; FXIa inh: 2; thrombin 1536: -3; Wee1 degr inh: -1; Platelet DG rel: 0; KLK5 inh: -1

How did O=C(CN1C(=O)c2ccccc2C1=O)Nc1ccc(Cl)cn1 do in these assays?
FXIIa inh 1536: 19; FXIa inh: 1; thrombin 1536: -8; Wee1 degr inh: 10*; Platelet DG rel: 4; KLK5 inh: -2

Results for CCCN1C=CC(=C/C=C(\C#N)C(=O)OCC)C=C1 ?
FXIIa inh 1536: 0; FXIa inh: 3; thrombin 1536: -18; Wee1 degr inh: 12*; Platelet DG rel: 3; KLK5 inh: 3

How did Cc1ccc(NC(=O)c2ccc([N+](=O)[O-])o2)c(C)c1 do in these assays?
FXIIa inh 1536: 6; FXIa inh: -4; thrombin 1536: -3; Wee1 degr inh: 3; Platelet DG rel: -3; KLK5 inh: -9

What do the screens show for `Cc1cc(N/N=C/c2ccccc2Br)nc2ccccc12`?
FXIIa inh 1536: 32; FXIa inh: 18; thrombin 1536: 19; Wee1 degr inh: -2; Platelet DG rel: 8; KLK5 inh: 42*

How did CNc1nc(-c2c(C)n(C)c3ccc(OC)cc23)cs1 do in these assays?
Platelet DG rel: -1

How did Cc1ccsc1C(=O)N1CCCC(CCC(=O)N2CCN(c3ccccn3)CC2)C1 (stereo not drawn) do in these assays?
FXIIa inh 1536: 6; FXIa inh: 0; thrombin 1536: 1; Wee1 degr inh: 7; Platelet DG rel: -2

How did CN(Cc1ccc(F)cc1)C(=O)c1cc(COc2ccc(-n3cncn3)cc2)on1 do in these assays?
Platelet DG rel: 0

What do the screens show for `O=C(c1ccccc1)N1CCN(c2ccc([N+](=O)[O-])c(NCC3CCCO3)c2)CC1` (stereo not drawn)?
FXIIa inh 1536: 0; FXIa inh: -4; thrombin 1536: -4; Wee1 degr inh: 11*; Platelet DG rel: 2; KLK5 inh: -6

What do the screens show for `Cc1sc(NC(=O)c2ccc(Br)s2)c(C(N)=O)c1C`?
FXIIa inh 1536: 19; FXIa inh: 2; thrombin 1536: 3; Wee1 degr inh: 1; Platelet DG rel: 1; KLK5 inh: 4

What do the screens show for `CC1CCN(S(=O)(=O)c2ccc3nc(-c4ccccn4)cc(C(=O)NCCN(C)Cc4ccccc4)c3c2)CC1`?
FXIIa inh 1536: 66*; FXIa inh: 30; thrombin 1536: 34; Wee1 degr inh: -3; Platelet DG rel: -1; KLK5 inh: 18

Results for Cc1cccc(Oc2nc3ccccn3c(=O)c2/C=C(\C#N)C(=O)NC2CCS(=O)(=O)C2)c1C (stereo not drawn) ?
Platelet DG rel: 57*

Results for Cc1ccc(N2CC(C(=O)O)CC2=O)cc1 (stereo not drawn) ?
FXIIa inh 1536: 6; FXIa inh: -1; thrombin 1536: -6; Wee1 degr inh: -4; Platelet DG rel: 10; KLK5 inh: -1

What do the screens show for `CC(C)C(NC(=O)CC12CC3CC(CC(C3)C1)C2)C(=O)O` (stereo not drawn)?
FXIIa inh 1536: 47*; FXIa inh: 15; thrombin 1536: 0; Wee1 degr inh: -3; Platelet DG rel: -1; KLK5 inh: 6

What do the screens show for `COC(=O)c1c(NC(=O)Cc2ccc(OC)c(S(=O)(=O)N3CCOCC3)c2)sc(C)c1C`?
Platelet DG rel: -7

What do the screens show for `COC(=O)c1cc(N2C(=O)C3C(C2=O)C2(C)C=CC3(C)O2)ccc1Cl` (stereo not drawn)?
FXIIa inh 1536: 6; FXIa inh: 5; thrombin 1536: 104*; Wee1 degr inh: -3; Platelet DG rel: 9; KLK5 inh: 44*

Results for Cc1ccc2nc(N(CCCN(C)C)C(=O)c3ccco3)sc2c1 ?
FXIIa inh 1536: 7; FXIa inh: -1; thrombin 1536: -11; Wee1 degr inh: 10*; Platelet DG rel: 8; KLK5 inh: 1

Results for Cc1ccc(C)n1NC(=O)c1ccccc1Cl ?
FXIIa inh 1536: 11; FXIa inh: -2; thrombin 1536: 1; Wee1 degr inh: 0; Platelet DG rel: 8; KLK5 inh: -20

What do the screens show for `CN(C)CC(CCC(CN(C)C)C(=O)c1ccccc1)C(=O)c1ccccc1` (stereo not drawn)?
FXIIa inh 1536: 16; FXIa inh: 0; thrombin 1536: 4; Wee1 degr inh: 11*; Platelet DG rel: 22; KLK5 inh: 4

Results for COc1ccc(-c2nn(-c3ccccc3)cc2C2CC(c3cccs3)=NN2C(=O)CCC(=O)O)cc1 (stereo not drawn) ?
FXIIa inh 1536: 10; FXIa inh: 2; thrombin 1536: 0; Wee1 degr inh: -2; Platelet DG rel: 0; KLK5 inh: 3

Results for CSc1ccc(S(=O)(=O)NC2CC2)cc1 ?
Platelet DG rel: 1

What do the screens show for `Cc1ccnc(N(C(=O)Nc2ccccc2)C2=NCC(C)(C)S2)c1`?
FXIIa inh 1536: 9; FXIa inh: 4; thrombin 1536: 0; Wee1 degr inh: 9.7*; Platelet DG rel: 7; KLK5 inh: 5
